Screening results from PubChem.
An excerpt weighted towards active compounds, which were near 5.1% of everything screened.
APP 5'UTR act: activates APP 5'UTR luciferase reporter; AID 1276; activation, % at 2 µM; 1% of 190,000 active; SH-SY5Y APP 5'UTR luciferase reporter, luminescence; zero percent = DMSO vehicle wells;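 active means activation above a set limit, based on mean plus 3 SD of controls, cut at about 140% in these data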
NF-kB neuron act: compounds increasing NF-kB expression in human neuronal cells. NF-kB reporter expression; stronger effect = higher value. fold change at 12.5 µM. 1.6% of 190,000 active. AID 1239; in the data active means fold change above about 3.3
STAT3 act: STAT3 signaling activation. activation (% of control), % at 5.6 µM. U3A cells, IL-6 STAT3-luciferase reporter, luminescence; 100% = signal with IL-6 EC80 alone. 0.91% of 190,000 active;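 active means activation above the screen-wide mean of compound activation plus 3 SD, cut at about 130% in these data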
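Material: STAT3-luciferase reporter U3A cells. Controls: IL-6-treated wells, 100% activation. Read-out: % activation versus median of IL-6-stimulated wells. Probe or stimulus: IL-6 stimulus at 33 ng/mL final. Timing: compound 1 h, then IL-6 6 h at 37 °C. Signal: reporter luminescence signal.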
STAT1 blocker: inhibitors of IFN-gamma induced STAT1 signaling; NIH 3T3 STAT1-luciferase reporter, luminescence; inhibition, % at 5.5 µM; 0.35% of 200,000 active; AID 920;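 active means inhibition above a set limit, the mean inhibition across all tested compounds plus 3 SD, cut at about 34% in these data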
STAT1 act: increases IFN-gamma driven STAT1 reporter signal | NIH 3T3 STAT1-luciferase reporter, luminescence; 100% = IFN-gamma alone, no compound | activation (% of control), % at 5.5 µM | 2.6% of 200,000 active;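 active means activation above the screen-wide mean activation plus 3 SD, cut at about 130% in these data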
STAT3 blocker: reduces IL-6 driven STAT3 reporter signal; U3A cells, IL-6 STAT3-luciferase reporter, luminescence; host cell line lacks STAT1; inhibition, % at 5.5 µM; 0.89% of 190,000 active;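 active means inhibition above the mean inhibition across all screened compounds plus 3 SD, cut at about 44% in these data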
Hits are given with their value; – = inactive; · = no result given.

SMILES | APP 5'UTR act | NF-kB neuron act | STAT3 act | STAT1 blocker | STAT1 act | STAT3 blocker
CC(=O)Oc1ccc2c(=O)c(-c3ccccc3)coc2c1 | – | – | – | – | 131 | –
CC(C)CC(COCc1ccc(C(F)(F)F)cc1)N1CCN(C(=O)c2ccc(C(F)(F)F)cc2)CCC1=O (configuration not stated) | – | 3.9 | – | – | – | –
COc1ccc(-c2nc3c(Br)c(N)c(Br)cc3o2)cc1 | – | – | 178 | – | 135 | –
CCOc1cc(C=O)ccc1OCc1cc(=O)n2cc(C)ccc2n1 | – | – | – | – | – | –
O=C(NCc1ccco1)c1cc(-c2ccc(F)cc2)on1 | – | – | – | – | 142 | –
O=C(CSc1nnc(-c2ccc(Br)cc2)n1CCc1ccccc1)NC1CCS(=O)(=O)C1 (configuration not stated) | · | – | – | – | – | –
COc1cc(NC(=O)c2ccccc2Cl)ccc1NC(=O)c1ccco1 | – | – | – | – | 146.3 | –
CCc1nnc(NC(=O)CSc2nc3c(C)cccc3[nH]2)s1 | – | – | – | – | – | –
Cc1c(/C(O)=C2/C(=O)C(=O)N(CCN3CCOCC3)C2c2ccccn2)cnn1-c1ccccc1 (configuration not stated) | – | – | – | 90 | – | 88
Cn1cc(CNCc2cn[nH]c2-c2ccc(F)cc2)c(-c2ccc3c(c2)OCCO3)n1 | – | – | – | – | – | –
N#Cc1cc2c(nc1SCC(=O)Nc1nccs1)CCCCC2 | 195 | – | – | – | – | –
Cc1cc(=O)n(C)c(=O)n1CCCCCCOc1cccc([N+](=O)[O-])c1 | – | – | – | – | – | –
Cc1ccc(Nc2n[nH]c(C)c2[N+](=O)[O-])c(C)c1 | – | 5.29 | – | – | – | –
COc1cccc(NC(=O)c2ccc(CN3CCOCC3)cc2)c1 | – | – | – | – | 131 | –
CNc1nnc(-c2cc3ccccc3oc2=O)s1 | – | – | – | – | 143 | –
CNC(=S)Nc1cccc(C(=O)O)c1 | – | – | – | – | – | –
O=C(CSc1ccsc1[N+](=O)[O-])NCCc1ccccc1 | – | – | 135.5 | – | – | –
CCCCn1ccnc1C(=O)c1cccc(S(=O)(=O)N2CC(C)CC(C)C2)c1 (configuration not stated) | – | – | – | – | – | –
O=c1oc2ccccc2n1CSc1nc2ccccc2s1 | – | 3.32 | – | – | 136.9 | –
COc1cc([N+](=O)[O-])ccc1N/C=C/C(=O)c1cccs1 | 136.2 | 4.34 | – | 46.8 | – | 72.9
O=c1c2ccccc2cnn1CCOc1ccccc1 | – | – | – | 44 | – | 90
CCOC(=O)c1cnc(-c2ccccc2)nc1N | – | 5 | – | – | 146 | –
CCOC(=O)c1cc(C(=O)NC(C)c2ccccc2)c(C)[nH]c1=O (configuration not stated) | – | – | – | – | – | –
Cc1ccc(C)c(NC(=S)c2ccc3ccccc3n2)c1 | – | – | 154.5 | – | 129.2 | –
N=c1c2c(n(Cc3ccc(F)cc3)c3c1CCC3)CCC2 | – | – | – | – | – | –
SMILES | APP 5'UTR act | NF-kB neuron act | STAT3 act | STAT1 blocker | STAT1 act | STAT3 blocker
CCC(=O)c1ccc(/C=C/c2nc3ccccc3n2C)o1 | – | 4.82 | – | – | – | –
O=C(NCCc1ccccc1)c1cc(=O)[nH]c2ccccc12 | – | – | – | – | – | –
CC(=O)N1C(C(=O)O)CSC1c1ccc(C)cc1 (configuration not stated) | – | 4.19 | · | · | · | ·
Clc1ccc2nc(-c3ccc4c(c3)OCO4)cn2c1 | 157.8 | 4.99 | – | 65.4 | – | 82.8
CSc1ccc(/C=C/C(=O)c2ccc(O)cc2)cc1 | – | 3.4 | – | – | – | –
CCC(Sc1ccccn1)C(=O)Nc1cccc([N+](=O)[O-])c1 (configuration not stated) | – | – | – | – | – | –
Cc1ccccc1Nc1nnc(SCC(=O)NC2CCCc3ccccc32)s1 (configuration not stated) | – | – | – | – | 144 | –
CNC(=O)c1ccsc1NC(=O)c1sc2ccccc2c1Cl | – | – | – | – | – | –
Cc1cccn2cc(-c3c[nH]c4ccccc34)nc12 | – | – | 140 | – | 134 | –
COc1cc(/C=N/N(C)c2ccccc2)ccc1O | 179 | 10 | – | – | 140 | –
Cc1cccc(C(=O)N/N=C/c2ccccn2)c1 | – | – | – | – | 136 | –
c1ccc(OCc2nc(-c3cccs3)no2)cc1 | – | – | – | – | 145 | –
O=C(N/N=C/c1ccc(Br)o1)c1ccc2c(c1)OCCO2 | – | – | – | – | 130 | –
Cc1cccc(NC(=O)c2cnc3scc(C)n3c2=O)c1 | – | – | – | – | 129 | –
CCOC(=O)/C=C/c1cnn(-c2ccccc2)c1 | – | – | – | – | 138 | –
CCOC(=O)C1CCN(c2ncnc3c2cnn3-c2ccc(Cl)cc2)CC1 | – | – | – | – | – | –
COc1ccc(NC(=O)c2ccc3nccnc3c2)cc1 | – | – | – | – | 131 | –
COc1cc(/C=C/c2cc(C(F)(F)F)[nH]c(=O)n2)cc(OC)c1OC | – | – | – | 46 | – | –
CCOC(=O)c1c(C2CC2)csc1NC(=O)COC(=O)c1cc(OC)c(OC)cc1[N+](=O)[O-] | – | – | – | – | – | –
CCCNc1nc2c(c(=O)n(C)c(=O)n2C)n1CCc1ccccc1 | – | – | – | – | – | –
Cc1ccc2nc(NC(=O)/C=C/c3ccc4c(c3)OCO4)sc2c1 | – | – | – | – | – | –
CCC(C)(c1nnnn1-c1c(C)cccc1C)N(N=O)c1ccccc1Cl (configuration not stated) | – | – | – | – | – | –
O=C(Nc1ccc(N2CCCCC2)cc1)c1ccccn1 | – | – | – | 95.7 | – | 109.6
Cc1coc2c1C(=O)C(=O)c1c-2ccc2c1CCCC2(C)C | – | – | · | – | – | ·
N#C/C(=C/c1ccc(N2CCCCCC2)o1)c1ccc(Cl)cc1 | – | 3.44 | – | – | – | –
SMILES | APP 5'UTR act | NF-kB neuron act | STAT3 act | STAT1 blocker | STAT1 act | STAT3 blocker
Cn1c(SCc2ccccc2F)nnc1-c1cnccn1 | – | – | – | – | 137 | –
OCCC1CN(Cc2cccc3nonc23)CCN1C1CCCCC1 (configuration not stated) | – | – | – | – | – | –
O=C(Cc1ccccc1)Nc1nc(-c2cccs2)cs1 | – | – | – | – | – | –
COCc1cc(CN2CCCC2)c(O)c2ncccc12 | – | – | – | – | – | –
Cc1onc(-c2c(F)cccc2Cl)c1C(N)=S | – | – | – | – | – | –
O=C(O)c1ccc(CSc2nc3ccccc3o2)cc1 | – | – | – | – | – | –
CN(C)S(=O)(=O)c1cccc(NC(=O)COC(=O)c2cn(-c3ccccc3)nc2-c2ccccc2)c1 | – | – | – | – | – | –
CCOC(=O)c1sc2nc3n(c(=O)c2c1C)CCCCC3 | – | – | – | – | 132.9 | –
Cc1cc(NS(=O)(=O)c2ccc(Nc3nc(-c4sc(C)nc4C)cs3)cc2)no1 | – | – | – | – | – | –
CCOC(=O)c1cnc(SCC(=O)c2ccccc2)nc1N | – | 3.7 | – | – | 144 | –
